Experimental data as given in ChEMBL document CHEMBL2157924, “Cyclobutane derivatives as novel nonpeptidic small molecule agonists of glucagon-like peptide-1 receptor” (J Med Chem, 2012).

Tests used:
[1] = target: T1, Glucagon-like peptide 1 receptor (Rattus norvegicus) (UniProt P32301); assay: Inhibition of [125I]Exendin (9-39) binding to rat GLP1R expressed in HEK293 cells; format: cell-based; design: concentration or dose not given beside the values; conditions: concentration not given here
T1 sequence (whole entry): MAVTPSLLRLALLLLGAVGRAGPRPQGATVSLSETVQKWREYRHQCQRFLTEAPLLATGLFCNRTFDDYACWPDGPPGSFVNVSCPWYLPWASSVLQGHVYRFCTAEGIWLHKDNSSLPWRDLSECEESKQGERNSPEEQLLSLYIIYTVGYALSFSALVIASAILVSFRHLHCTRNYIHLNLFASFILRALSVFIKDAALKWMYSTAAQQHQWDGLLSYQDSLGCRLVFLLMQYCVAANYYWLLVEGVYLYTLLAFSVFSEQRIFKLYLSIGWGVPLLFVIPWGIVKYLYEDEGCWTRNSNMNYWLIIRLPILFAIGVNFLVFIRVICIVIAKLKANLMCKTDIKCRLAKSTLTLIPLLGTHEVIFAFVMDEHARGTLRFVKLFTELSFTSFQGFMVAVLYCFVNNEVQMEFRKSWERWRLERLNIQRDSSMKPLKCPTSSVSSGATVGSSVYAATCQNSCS
Procedure, shortened: (§1)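 Membranes (17 μg protein) from HEK293 cells stably expressing rat GLP-1R were preincubated 5 h at 4 °C with FlashBlue beads (150 μg). Then 40 pM [125I]GLP-1(7−36) amide or [125I]Exendin(9−39) was added with aprotinin 2 μg/mL, leupeptin 100 μM and test compound at varied concentrations. Incubated overnight at 4 °C, then bound radioactivity counted. Mean ± SEM of two independent experiments.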

[2] = target: T2, Glucagon-like peptide 1 receptor (Rattus norvegicus, UniProt P32301); assay: Inhibition of [125I]GLP1 (7-36) amide binding to rat GLP1R expressed in HEK293 cells; format: cell-based; procedure, shortened: as §1
T2 sequence (P32301 whole entry): T1 sequence (whole entry)

[3] = target: T1, Glucagon-like peptide 1 receptor (Rattus norvegicus); assay: Inhibition of [125I]GLP1 (7-36) amide binding to rat GLP1R expressed in HEK293 cells relative to untreated control; format: cell-based; design: concentration or dose not given beside the values; conditions: concentration not given here; procedure, shortened: as §1
[4] = target: T1, Glucagon-like peptide 1 receptor (Rattus norvegicus); assay: Agonist activity at rat GLP1R expressed in HEK293 cells assessed as stimulation of cAMP levels incubated for 6 hrs by multiple response element/cAMP response element (MRE/CRE)-driven reporter gene assay relative to 10 nM GLP1; format: functional, cell-based
Procedure, shortened: (§2)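 Stable HEK293 line co-expressing rat GLP-1R (pCMV-Tag2B) and a luciferase reporter with 3× MRE plus 1× CRE, seeded at 40000 cells/well and cultured overnight. Compounds in DMSO or GLP-1(7−37) were added for 6 h, then cells were lysed and luciferase read (Steady-Glo). The 10 nM GLP-1 maximum was taken as 100%. Mean ± SEM of two independent experiments; some values come from a single run.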

[5] = target: T2, Glucagon-like peptide 1 receptor; assay: Agonist activity at rat GLP1R expressed in HEK293 cells assessed as stimulation of cAMP levels incubated for 6 hrs by multiple response element/cAMP response element (MRE/CRE)-driven reporter gene assay; format: functional, cell-based; procedure, shortened: as §2

Row | inhibition [1] [%] | IC50 [2] [µM] | inhibition [3] [%] | Efficacy [4] [%] | EC50 [5] [µM] | SMILES
1 | 33.4 | 3.2 | 45.7 | 32 |  | COc1cc([C@H]2[C@](NC(=O)c3ccc(NC(=O)Cc4ccccc4)cc3)(C(=O)O)[C@@H](c3ccc(OC(=O)c4cccs4)c(OC)c3)[C@]2(NC(=O)c2ccc(NC(=O)Cc3ccccc3)cc2)C(=O)O)ccc1OC(=O)c1cccs1
2 | < 15 |  | 43.6 | 43.6 | 8.31 | COc1cc([C@H]2[C@](NC(=O)c3ccc(NC(=O)OC(C)(C)C)cc3)(C(=O)O)[C@@H](c3ccc(OC(C)=O)c(OC)c3)[C@]2(NC(=O)c2ccc(NC(=O)OC(C)(C)C)cc2)C(=O)O)ccc1OC(C)=O
3 | 45.9 | 1.9 | 57.5 | 12 |  | COc1cc([C@H]2[C@](NC(=O)c3ccc(NC(=O)COCc4ccccc4)cc3)(C(=O)O)[C@@H](c3ccc(OC(=O)c4cccs4)c(OC)c3)[C@]2(NC(=O)c2ccc(NC(=O)COCc3ccccc3)cc2)C(=O)O)ccc1OC(=O)c1cccs1
4 | 6.3 |  | 13.5 | 21.6 |  | CC(C)(C)OC(=O)Nc1ccc(C(=O)N[C@]2(C(=O)O)[C@H](c3ccc(OC(=O)c4ccccc4)cc3)[C@@](NC(=O)c3ccc(NC(=O)OC(C)(C)C)cc3)(C(=O)O)[C@@H]2c2ccc(OC(=O)c3ccccc3)cc2)cc1
5 | 2.8 |  | 12.1 | < 15 | > 20 | CC(=O)Nc1ccc([C@H]2[C@](NC(=O)c3ccc(NC(=O)OC(C)(C)C)cc3)(C(=O)O)[C@@H](c3ccc(NC(C)=O)cc3)[C@]2(NC(=O)c2ccc(NC(=O)OC(C)(C)C)cc2)C(=O)O)cc1
6 | 70.5 |  | 89.8 | 121 |  | COc1cc([C@H]2[C@](NC(=O)c3ccc(NC(=O)OC(C)(C)C)cc3)(C(=O)O)[C@@H](c3ccc(OC(=O)c4cccs4)c(OC)c3)[C@]2(NC(=O)c2ccc(NC(=O)OC(C)(C)C)cc2)C(=O)O)ccc1OC(=O)c1cccs1 (stereo in doubt) [listing 1 of 2 here]
7 | 54.8 | 1 | 58.9 | 25 |  | COc1cc([C@H]2[C@](NC(=O)c3ccc(NC(=O)C4CCCCC4)cc3)(C(=O)O)[C@@H](c3ccc(OC(=O)c4cccs4)c(OC)c3)[C@]2(NC(=O)c2ccc(NC(=O)C3CCCCC3)cc2)C(=O)O)ccc1OC(=O)c1cccs1
8 | 69.7 | 0.9 | 77.3 | 49 |  | COc1cc([C@H]2[C@](NC(=O)c3ccc(NC(=O)C(C)NC(=O)OC(C)(C)C)cc3)(C(=O)O)[C@@H](c3ccc(OC(=O)c4cccs4)c(OC)c3)[C@]2(NC(=O)c2ccc(NC(=O)C(C)NC(=O)OC(C)(C)C)cc2)C(=O)O)ccc1OC(=O)c1cccs1 (some centres undefined)
9 |  | 1.3 | 73.4 | 68.2 |  | COc1cc([C@H]2[C@](NC(=O)c3ccc(NC(=O)OC(C)(C)C)cc3)(C(=O)O)[C@H](c3ccc(OC(=O)c4cccs4)c(OC)c3)[C@]2(NC(=O)c2ccc(NC(=O)OC(C)(C)C)cc2)C(=O)O)ccc1OC(=O)c1cccs1
10 | 8.3 |  | 27.6 | < 15 | > 20 | COc1cc([C@H]2[C@](NC(=O)c3ccc(NC(=O)OC(C)(C)C)cc3)(C(=O)O)[C@@H](c3ccc(OC(=O)c4ccco4)c(OC)c3)[C@]2(NC(=O)c2ccc(NC(=O)OC(C)(C)C)cc2)C(=O)O)ccc1OC(=O)c1ccco1
11 | 46.8 | 8 | 50.7 | 6 |  | COc1cc([C@H]2[C@](NC(=O)c3ccc(NC(=O)C45CC6CC(CC(C6)C4)C5)cc3)(C(=O)O)[C@@H](c3ccc(OC(=O)c4cccs4)c(OC)c3)[C@]2(NC(=O)c2ccc(NC(=O)C34CC5CC(CC(C5)C3)C4)cc2)C(=O)O)ccc1OC(=O)c1cccs1
12 | 14.3 |  | 10 | < 15 | > 20 | COc1cc([C@H]2[C@](NC(=O)c3ccc(NC(=O)OC(C)(C)C)cc3)(C(=O)O)[C@@H](c3ccc(OCc4ccccc4)c(OC)c3)[C@]2(NC(=O)c2ccc(NC(=O)OC(C)(C)C)cc2)C(=O)O)ccc1OCc1ccccc1
13 | 4.7 |  | 3.2 | 7.7 | 2.71 | COc1cc([C@H]2[C@](NC(=O)c3ccc(NC(=O)Nc4cccc(F)c4)cc3)(C(=O)O)[C@@H](c3ccc(OC(=O)c4cccs4)c(OC)c3)[C@]2(NC(=O)c2ccc(NC(=O)Nc3cccc(F)c3)cc2)C(=O)O)ccc1OC(=O)c1cccs1
14 | < 15 |  | 63.7 | 63.7 |  | CC(C)(C)OC(=O)Nc1ccc(C(=O)N[C@]2(C(=O)O)[C@H](c3ccc(OC(=O)c4cccs4)cc3)[C@@](NC(=O)c3ccc(NC(=O)OC(C)(C)C)cc3)(C(=O)O)[C@@H]2c2ccc(OC(=O)c3cccs3)cc2)cc1
15 | 27.9 | 16.2 | 35.2 | 48 |  | COc1cc([C@H]2[C@](NC(=O)c3ccc(NC(=O)C(C)N)cc3)(C(=O)O)[C@@H](c3ccc(OC(=O)c4cccs4)c(OC)c3)[C@]2(NC(=O)c2ccc(NC(=O)C(C)N)cc2)C(=O)O)ccc1OC(=O)c1cccs1 (some centres undefined)
16 | 52.7 | 8.1 | 59.3 | 38 |  | COc1cc([C@H]2[C@](NC(=O)c3ccc(NC(=O)CO)cc3)(C(=O)O)[C@@H](c3ccc(OC(=O)c4cccs4)c(OC)c3)[C@]2(NC(=O)c2ccc(NC(=O)CO)cc2)C(=O)O)ccc1OC(=O)c1cccs1
17 | 35.2 |  | 34.1 | 30 |  | COc1cc([C@H]2[C@](NC(=O)c3ccc(NC(=O)C(C)C)cc3)(C(=O)O)[C@@H](c3ccc(OC(C)=O)c(OC)c3)[C@]2(NC(=O)c2ccc(NC(=O)C(C)C)cc2)C(=O)O)ccc1OC(C)=O
18 | 9.6 |  | 21.2 | 24.8 |  | CC(C)(C)OC(=O)Nc1ccc(C(=O)N[C@]2(C(=O)O)[C@H](c3ccc(OCc4ccccc4)cc3)[C@@](NC(=O)c3ccc(NC(=O)OC(C)(C)C)cc3)(C(=O)O)[C@@H]2c2ccc(OCc3ccccc3)cc2)cc1
19 |  | 0.6 |  |  | 0.371 | COc1cc([C@H]2[C@](NC(=O)c3ccc(NC(=O)OC(C)(C)C)cc3)(C(=O)O)[C@@H](c3ccc(OC(=O)c4cccs4)c(OC)c3)[C@]2(NC(=O)c2ccc(NC(=O)OC(C)(C)C)cc2)C(=O)O)ccc1OC(=O)c1cccs1 (stereo in doubt) [listing 2 of 2 here]
20 | 2.4 |  | 7.45 | 7.5 | 9.4 | COc1ccc([C@H]2[C@](NC(=O)c3ccc(NC(=O)OC(C)(C)C)cc3)(C(=O)O)[C@@H](c3ccc(OC)cc3)[C@]2(NC(=O)c2ccc(NC(=O)OC(C)(C)C)cc2)C(=O)O)cc1
21 |  | 1.6 |  |  | 0.847 | COc1cc([C@H]2[C@](NC(=O)c3ccc(NC(=O)OC(C)(C)C)cc3)(C(=O)O)[C@@H](c3ccc(OC(=O)c4cccs4)c(OC)c3)[C@]2(NC(=O)c2ccc(NC(=O)OC(C)(C)C)cc2)C(=O)O)ccc1OC(=O)c1cccs1 (stereo in doubt; 3)
22 | 4.8 |  | 17.5 | 26 |  | COc1cc([C@H]2[C@](NC(=O)c3ccc(NC(=O)OC(C)(C)C)cc3)(C(=O)O)[C@@H](c3ccc(OC(=O)Cc4ccccc4)c(OC)c3)[C@]2(NC(=O)c2ccc(NC(=O)OC(C)(C)C)cc2)C(=O)O)ccc1OC(=O)Cc1ccccc1
23 | 56.3 | 4.3 | 42 | 16.5 |  | COc1cc([C@H]2[C@](NC(=O)c3ccc(NC(=O)OC(C)(C)C)cc3)(C(=O)O)[C@H](c3ccc(OC(=O)c4cccs4)c(OC)c3)[C@@]2(NC(=O)c2ccc(NC(=O)OC(C)(C)C)cc2)C(=O)O)ccc1OC(=O)c1cccs1
24 | 48.2 | 3.4 | 52.4 | 50 |  | CCCC(=O)Nc1ccc(C(=O)N[C@]2(C(=O)O)[C@H](c3ccc(OC(=O)c4cccs4)c(OC)c3)[C@@](NC(=O)c3ccc(NC(=O)CCC)cc3)(C(=O)O)[C@@H]2c2ccc(OC(=O)c3cccs3)c(OC)c2)cc1
25 | 9.4 |  | 32.5 | < 15 | > 20 | COc1cc([C@H]2[C@](NC(=O)c3ccc(NC(=O)OC(C)(C)C)cc3)(C(=O)O)[C@@H](c3ccc(NC(C)=O)c(OC)c3)[C@]2(NC(=O)c2ccc(NC(=O)OC(C)(C)C)cc2)C(=O)O)ccc1NC(C)=O
